Assay results as given in ChEMBL document CHEMBL3124924, “Bifunctional ethyl 2-amino-4-methylthiazole-5-carboxylate derivatives: synthesis and in vitro biological evaluation as antimicrobial and anticancer agents” (2014).
Converted amounts (≈) assume the structure as drawn. The source made the active and inactive calls. The rule behind the calls is not given here.

Tests used:
Candida albicans = assay: Antifungal activity against Candida albicans ATCC 10231 assessed as growth inhibition at 1 mg/mL after 48 hrs by agar-cup diffusion method; assay type: functional; details: ATCC 10231, 48 h, read-out: DIZ
How it was run: (§1)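 Agar-cup diffusion: 1 mL of 6 h broth culture seeded per 100 mL molten sterile agar at 45 °C and poured into plates. 8 mm cups cut, each filled with 0.1 mL of 1 mg/mL test solution. Incubated 37 °C for 24 h, 48 h for C. albicans. DMSO control per organism. Inhibition zone diameter in mm, mean of three measurements.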

Escherichia coli [1] = assay: Antibacterial activity against Escherichia coli ATCC 25922 assessed as growth inhibition at 1 mg/mL after 24 hrs by agar-cup diffusion method; assay type: functional; details: ATCC 25922, 24 h, read-out: DIZ; how it was run: as §1
Bacillus spizizenii [2] = assay: Antibacterial activity against Bacillus subtilis ATCC 6633 assessed as growth inhibition at 1 mg/mL after 24 hrs by agar-cup diffusion method; assay type: functional; details: ATCC 6633, 24 h, read-out: DIZ; how it was run: as §1
U-251 = assay: Cytotoxicity against human U251 cells assessed as growth inhibition at 10 uM after 48 hrs by SRB assay; assay type: functional; details: U-251, 48 h, read-out: GI
How it was run: (§2)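 NCI-60 one-dose primary screen run by the NCI Drug Evaluation Branch across the full 60-line panel. Single high-dose treatment with 48 h continuous drug exposure. Cell growth estimated by sulforhodamine B protein staining. Results given as percent growth of treated cells and expressed as percentage growth inhibition.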

SNB-75 = assay: Cytotoxicity against human SNB75 cells assessed as growth inhibition at 10 uM after 48 hrs by SRB assay; assay type: functional; details: SNB-75, 48 h, read-out: GI; how it was run: as §2
UACC-62 = assay: Cytotoxicity against human UACC62 cells assessed as growth inhibition at 10 uM after 48 hrs by SRB assay; assay type: functional; details: UACC-62, 48 h, read-out: GI; how it was run: as §2
SK-MEL-5 = assay: Cytotoxicity against human SK-MEL-5 cells assessed as growth inhibition at 10 uM after 48 hrs by SRB assay; assay type: functional; details: SK-MEL-5, 48 h, read-out: GI; how it was run: as §2
SK-MEL-2 = assay: Cytotoxicity against human SK-MEL-2 cells assessed as growth inhibition at 10 uM after 48 hrs by SRB assay; assay type: functional; details: SK-MEL-2, 48 h, read-out: GI; how it was run: as §2
[3] = Cytotoxicity against human UO31 cells assessed as growth inhibition at 10 uM after 48 hrs by SRB assay; assay type: functional; details: UO-31, 48 h, read-out: GI; how it was run: as §2
SN12C = assay: Cytotoxicity against human SN12C cells assessed as growth inhibition at 10 uM after 48 hrs by SRB assay; assay type: functional; details: read-out: GI; how it was run: as §2
CCRF-CEM = assay: Cytotoxicity against human CCRF-CEM cells assessed as growth inhibition at 10 uM after 48 hrs by SRB assay; assay type: functional; details: read-out: GI; how it was run: as §2
T47D = assay: Cytotoxicity against human T47D cells assessed as growth inhibition at 10 uM after 48 hrs by SRB assay; assay type: functional; details: read-out: GI; how it was run: as §2
MDA-MB-468 = assay: Cytotoxicity against human MDA-MB-468 cells assessed as growth inhibition at 10 uM after 48 hrs by SRB assay; assay type: functional; details: MDA-MB-468, 48 h, read-out: GI; how it was run: as §2
[4] = Cytotoxicity against human NCI-ADR-RES cells assessed as growth inhibition at 10 uM after 48 hrs by SRB assay; assay type: functional; details: read-out: GI; how it was run: as §2
MCF7 = assay: Cytotoxicity against human MCF7 cells assessed as growth inhibition at 10 uM after 48 hrs by SRB assay; assay type: functional; details: MCF7, 48 h, read-out: GI; how it was run: as §2
SW-620 = assay: Cytotoxicity against human SW620 cells assessed as growth inhibition at 10 uM after 48 hrs by SRB assay; assay type: functional; details: SW-620, 48 h, read-out: GI; how it was run: as §2
HT-29 = assay: Cytotoxicity against human HT-29 cells assessed as growth inhibition at 10 uM after 48 hrs by SRB assay; assay type: functional; details: HT-29, 48 h, read-out: GI; how it was run: as §2
HCT-15 = assay: Cytotoxicity against human HCT15 cells assessed as growth inhibition at 10 uM after 48 hrs by SRB assay; assay type: functional; details: HCT-15, 48 h, read-out: GI; how it was run: as §2
HCT-116 = assay: Cytotoxicity against human HCT116 cells assessed as growth inhibition at 10 uM after 48 hrs by SRB assay; assay type: functional; details: HCT-116, 48 h, read-out: GI; how it was run: as §2
HCC 2998 = assay: Cytotoxicity against human HCC2998 cells assessed as growth inhibition at 10 uM after 48 hrs by SRB assay; assay type: functional; details: HCC 2998, 48 h, read-out: GI; how it was run: as §2
NCI-H522 = assay: Cytotoxicity against human NCI-H522 cells assessed as growth inhibition at 10 uM after 48 hrs by SRB assay; assay type: functional; details: NCI-H522, 48 h, read-out: GI; how it was run: as §2
NCI-H322M = assay: Cytotoxicity against human NCI-H322M cells assessed as growth inhibition at 10 uM after 48 hrs by SRB assay; assay type: functional; details: read-out: GI; how it was run: as §2
HOP-92 = assay: Cytotoxicity against human HOP92 cells assessed as growth inhibition at 10 uM after 48 hrs by SRB assay; assay type: functional; details: HOP-92, 48 h, read-out: GI; how it was run: as §2
Aspergillus niger = assay: Antifungal activity against Aspergillus niger assessed as growth inhibition at 1 mg/mL after 24 hrs by agar-cup diffusion method; assay type: functional, organism-based; how it was run: as §1
Pseudomonas aeruginosa [5] = assay: Bactericidal activity against Pseudomonas aeruginosa ATCC 27853 after 18 hrs; assay type: functional; details: ATCC 27853, 18 h
How it was run: (§3)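 Continuation of the broth-dilution MIC test. A loopful from each tube without visible growth spread on a quarter of a Mueller-Hinton agar plate and incubated 18 h. Lowest concentration giving no growth on subculture taken as the MBC.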

Escherichia coli [6] = assay: Bactericidal activity against Escherichia coli ATCC 25922 after 18 hrs; assay type: functional; details: ATCC 25922, 18 h; how it was run: as §3
Escherichia coli [7] = assay: Antibacterial activity against Escherichia coli ATCC 25922 assessed as growth inhibition after 48 hrs by two-fold serial dilution assay; assay type: functional; details: ATCC 25922, 48 h
How it was run: (§4)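 Twofold serial broth dilution run on compounds giving inhibition zones of 13 mm or more. Organisms pre-grown in suitable broth at 37 °C, 24 h for bacteria and 48 h for fungi. Dilution series 200, 100, 50, 25, 12.5, 6.25. Each 5 mL tube inoculated with 0.1 mL and incubated 37 °C for 48 h. Tubes scored for presence or absence of growth.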

Bacillus spizizenii [8] = assay: Bactericidal activity against Bacillus subtilis ATCC 6633 after 18 hrs; assay type: functional; details: ATCC 6633, 18 h; how it was run: as §3
Bacillus spizizenii [9] = assay: Antibacterial activity against Bacillus subtilis ATCC 6633 assessed as growth inhibition after 48 hrs by two-fold serial dilution assay; assay type: functional; details: ATCC 6633, 48 h; how it was run: as §4
Staphylococcus aureus [10] = assay: Bactericidal activity against Staphylococcus aureus ATCC 6538 after 18 hrs; assay type: functional; details: ATCC 6538, 18 h; how it was run: as §3
Staphylococcus aureus [11] = assay: Antibacterial activity against Staphylococcus aureus ATCC 6538 assessed as growth inhibition at 1 mg/mL after 24 hrs by agar-cup diffusion method; assay type: functional; details: ATCC 6538, 24 h, read-out: DIZ; how it was run: as §1
Pseudomonas aeruginosa [12] = assay: Antibacterial activity against Pseudomonas aeruginosa ATCC 27853 assessed as growth inhibition at 1 mg/mL after 24 hrs by agar-cup diffusion method; assay type: functional; details: ATCC 27853, 24 h, read-out: DIZ; how it was run: as §1

| SMILES | zone of inhibition at 1000 µg/mL (Candida albicans) [mm] | zone of inhibition at 1000 µg/mL (Escherichia coli [1]) [mm] | zone of inhibition at 1000 µg/mL (Bacillus spizizenii [2]) [mm] | inhibition of growth at 10 µM (U-251) [%] | inhibition of growth at 10 µM (SNB-75) [%] | inhibition of growth at 10 µM (UACC-62) [%] | inhibition of growth at 10 µM (SK-MEL-5) [%] | inhibition of growth at 10 µM (SK-MEL-2) [%] | inhibition of growth at 10 µM [3] [%] | inhibition of growth at 10 µM (SN12C) [%] | inhibition of growth at 10 µM (CCRF-CEM) [%] | inhibition of growth at 10 µM (T47D) [%] | inhibition of growth at 10 µM (MDA-MB-468) [%] | inhibition of growth at 10 µM [4] [%] | inhibition of growth at 10 µM (MCF7) [%] | inhibition of growth at 10 µM (SW-620) [%] | inhibition of growth at 10 µM (HT-29) [%] | inhibition of growth at 10 µM (HCT-15) [%] | inhibition of growth at 10 µM (HCT-116) [%] | inhibition of growth at 10 µM (HCC 2998) [%] | also measured |
| --- | --- | --- | --- | --- | --- | --- | --- | --- | --- | --- | --- | --- | --- | --- | --- | --- | --- | --- | --- | --- | --- |
| CCOC(=O)c1sc(NC(=O)c2cc(OC)c(OC)c(OC)c2)nc1C | > 13 | > 13 | > 13 | < 10 | 2.51 | 11.5 | 5.59 | 69.1 | 24.3 | 7.38 | 11.7 | < 10 | 8.82 | 4.66 | 12.5 | < 10 | < 10 | 5.3 | 4.01 | 42.7 | inhibition of growth at 10 µM (NCI-H522): 32.6%; inhibition of growth at 10 µM (NCI-H322M): < 10%; inhibition of growth at 10 µM (HOP-92): 53.1%; growth inhibition (GI) (Aspergillus niger): inactive; MBC (Pseudomonas aeruginosa [5]): 100 µg/mL (≈ 263 µM); MBC (Escherichia coli [6]): 12.5 µg/mL (≈ 32.9 µM); MIC (Escherichia coli [7]): 12.5 µg/mL (≈ 32.9 µM); MBC (Bacillus spizizenii [8]): 50 µg/mL (≈ 131 µM); MIC (Bacillus spizizenii [9]): 25 µg/mL (≈ 65.7 µM); MBC (Staphylococcus aureus [10]): 6.25 µg/mL (≈ 16.4 µM); zone of inhibition at 1000 µg/mL (Staphylococcus aureus [11]): > 13 mm; zone of inhibition at 1000 µg/mL (Pseudomonas aeruginosa [12]): > 13 mm |
| CCOC(=O)c1sc(NC(=O)NC2CCCCC2)nc1C | > 13 | > 13 | > 13 | < 10 | < 10 | 26 | 8.95 | 64.1 | 10.6 | 5.62 | 6.76 | 4.11 | < 10 | 8.96 | 12.7 | 7.5 | 15.5 | 14.3 | 14.2 | < 10 | inhibition of growth at 10 µM (NCI-H522): < 10%; inhibition of growth at 10 µM (NCI-H322M): < 10%; inhibition of growth at 10 µM (HOP-92): 53.9%; growth inhibition (GI) (Aspergillus niger): inactive; MBC (Escherichia coli [6]): 100 µg/mL (≈ 321 µM); MIC (Escherichia coli [7]): 50 µg/mL (≈ 161 µM); MBC (Bacillus spizizenii [8]): 100 µg/mL (≈ 321 µM); MIC (Bacillus spizizenii [9]): 100 µg/mL (≈ 321 µM); MBC (Staphylococcus aureus [10]): 50 µg/mL (≈ 161 µM); zone of inhibition at 1000 µg/mL (Staphylococcus aureus [11]): > 13 mm; zone of inhibition at 1000 µg/mL (Pseudomonas aeruginosa [12]): > 13 mm |
